# According to ChEMBL document CHEMBL3864129, “Polybrominated Diphenyl Ethers: Structure Determination and Trends in Antibacterial Activity” (J Nat Prod, 2016):
# Key:
# Staphylococcus aureus [1] = assay: Antimicrobial activity against Staphylococcus aureus ATCC 29213 by CLSI M07-A9 method; type: functional
# Method in brief: (§1)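 Laboratory strains tested following CLSI guidelines. Each compound was run in duplicate in at least two independent experiments, and the MIC was recorded.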
# Staphylococcus aureus [2] = assay: Antimicrobial activity against Staphylococcus aureus ATCC 43300 by CLSI M07-A9 method; type: functional; method in brief: as §1
# Enterococcus faecium [3] = assay: Antimicrobial activity against Enterococcus […] ATCC 29212 by CLSI M07-A9 method; type: functional; method in brief: as §1
# Enterococcus faecium [4] = assay: Antimicrobial activity against Enterococcus […] ATCC 51299 by CLSI M07-A9 method; type: functional; method in brief: as §1
# Escherichia coli = assay: Antimicrobial activity against Escherichia coli ATCC 25922 by CLSI M07-A9 method; type: functional; method in brief: as §1
# Pseudomonas aeruginosa = assay: Antimicrobial activity against Pseudomonas aeruginosa ATCC 27853 by CLSI M07-A9 method; type: functional; method in brief: as §1
# Candida albicans = assay: Antimicrobial activity against Candida albicans ATCC 28517 by CLSI M07-A9 method; type: functional; method in brief: as §1
# [5] = Cytotoxicity against African green monkey BSC1 cells assessed as decrease in cell viability after 24 hrs by MTT assay; type: toxicity, cell-based, Chlorocebus aethiops, BSC-1; conditions: for IC50 at 24 h: African green monkey (Chlorocebus aethiops), BSC1 cells; for IC50: bsc-1
# [6] = Cytotoxicity against human HCT116 cells assessed as decrease in cell viability after 24 hrs by MTT assay; type: toxicity, cell-based, HCT-116
Molecule,MIC (Staphylococcus aureus [1]) [µg/mL],MIC (Staphylococcus aureus [2]) [µg/mL],MIC (Enterococcus faecium [3]) [µg/mL],MIC (Enterococcus faecium [4]) [µg/mL],MIC (Escherichia coli) [µg/mL],MIC (Pseudomonas aeruginosa) [µg/mL],MIC (Candida albicans) [µg/mL],IC50 at 24 h [5] [µg/mL],MNTC at 24 h [6] [µg/mL],IC50 [5] [µg/mL],Activity (Escherichia coli)
COc1c(Br)cc(Br)cc1Oc1cc(Br)c(Br)c(Br)c1OC,> 50,> 50,> 50,> 50,> 50,> 50,> 50,> 50,50,,
Oc1c(Br)cc(Br)cc1Oc1c(O)c(Br)c(Br)c(Br)c1Br,0.39,0.16,0.78,0.39,,,,,50,> 50,
C[C@@H]1[C@H](O)[C@@H](C)/C=C/C=C/C=C/C=C/C=C/C=C/C=C/[C@H](O[C@@H]2O[C@H](C)[C@@H](O)[C@H](N)[C@@H]2O)C[C@@H]2O[C@](O)(C[C@@H](O)C[C@@H](O)[C@H](O)CC[C@@H](O)C[C@@H](O)CC(=O)O[C@H]1C)C[C@H](O)[C@H]2C(=O)O [AMPHOTERICIN B],,,,,,,< 7.8,,,,
Oc1c(Oc2ccc(Br)cc2Br)cc(Br)c(Br)c1Br,3.7,0.4,1.2,1.2,> 100,,,,,15,
Oc1ccccc1Oc1ccccc1O,50,50,> 50,> 50,,,,,,,Non-Toxic
COc1c(Br)cc(Br)cc1Oc1ccc(Br)cc1Br,3.7,0.4,11,11,> 100,,,,,35,
COc1c(Br)c(Br)c(O)c(Oc2cc(Br)cc(Br)c2O)c1Br,0.78,0.39,3.1,1.56,> 50,> 50,> 50,,50,> 50,
Oc1c(Br)c(Br)c(Br)c(Br)c1Oc1ccc(Br)cc1Br,1.6,0.8,33,33,> 100,,,,,29,
COc1c(Br)cc(Br)cc1Oc1c(Br)c(OC)c(Br)c(Br)c1OC,3.1,3.1,13,13,> 50,> 50,> 50,,50,> 50,
COc1c(Br)cc(Br)cc1Oc1c(Br)c(Br)cc(Br)c1OC,> 50,> 50,50,> 50,> 50,> 50,> 50,> 50,50,,
Oc1c(Br)cc(Br)cc1Oc1c(O)c(Br)cc(Br)c1Br,1.6,0.31,3.1,3.1,100,> 50,> 50,,50,> 50,
Oc1cc(Br)c(Br)cc1Oc1ccc(Br)cc1Br,0.14,0.015,0.4,0.4,12.5,,,,,8.8,
Oc1cc(Br)cc(Br)c1O,100,> 50,12.5,25,> 100,> 50,> 50,,50,> 50,
Oc1c(Br)cc(Br)cc1Oc1c(Br)cc(Br)c(Br)c1O,0.78,0.16,1.6,0.78,,> 50,> 50,,50,> 50,
COc1cc(Br)c(Br)c(Br)c1Oc1cc(Br)cc(Br)c1OC,> 50,> 50,> 50,> 50,> 50,> 50,> 50,,50,> 50,
Oc1cc(Br)c(Br)c(Br)c1Oc1cc(Br)cc(Br)c1O,0.31,0.078,0.39,0.39,25,,> 50,,50,> 50,
GENTAMICIN,,,,,,1,,,,,
Cc1onc(-c2ccccc2)c1C(=O)N[C@@H]1C(=O)N2[C@@H]1SC(C)(C)[C@@H]2C(=O)O [OXACILLIN],0.13,> 32,,32,,,,,,,
Oc1cc(Br)cc(Br)c1Oc1cc(Br)cc(Br)c1O,1.6,1.25,3.1,1.6,,> 50,> 50,,50,> 50,
COc1c(Br)cc(Br)cc1Oc1c(Br)cc(Br)c(Br)c1OC,> 50,> 50,,,> 50,> 50,> 50,,50,> 50,
Oc1c(Br)cc(Br)cc1Oc1ccc(Br)cc1Br,0.78,0.19,0.8,0.8,> 100,,,,,32,
Oc1c(Br)cc(Br)cc1Oc1cc(Br)c(Br)c(Br)c1O,0.31,0.16,1.6,0.78,,,> 50,,50,> 50,
Oc1cc(Br)cc(Br)c1Oc1ccc(Br)cc1Br,0.042,0.08,1.2,1.2,3.1,> 50,> 50,,,7,
